In ChEMBL document CHEMBL1131524, “Azapeptides as inhibitors and active site titrants for cysteine proteinases” (J Med Chem, 1998):

Tests used:
Cathepsin B (Bos taurus) [1] = target: Cathepsin B (Bos taurus) (UniProt P07688); experiment: The apparent second-order rate constant for inactivation of bovine cathepsin B enzyme. Apparent rate constant was determined from repeats of Kobs vs [I] using at least 5 values of [I].
In short: (§1)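 Bovine spleen cathepsin B was activated with 10 mM dithiothreitol, and its active concentration was set by E-64 titration. Assays ran in 25 mM sodium acetate, 1 mM EDTA, pH 5.3, with 20% CH3CN and 80 μM Cbz-Lys-ONp, monitored at 326 nm. Inactivation was analysed by Kitz–Wilson, with kobsd from semilog plots of activity versus time.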

Papain (Carica papaya) [2] = target: T1, Papain (Carica papaya) (UniProt P00784); experiment: The apparent second-order rate constant for inactivation of papain enzyme. Apparent rate constant was determined from repeats of Kobs vs [I] using at least 5 values of [I].
T1 sequence (whole entry): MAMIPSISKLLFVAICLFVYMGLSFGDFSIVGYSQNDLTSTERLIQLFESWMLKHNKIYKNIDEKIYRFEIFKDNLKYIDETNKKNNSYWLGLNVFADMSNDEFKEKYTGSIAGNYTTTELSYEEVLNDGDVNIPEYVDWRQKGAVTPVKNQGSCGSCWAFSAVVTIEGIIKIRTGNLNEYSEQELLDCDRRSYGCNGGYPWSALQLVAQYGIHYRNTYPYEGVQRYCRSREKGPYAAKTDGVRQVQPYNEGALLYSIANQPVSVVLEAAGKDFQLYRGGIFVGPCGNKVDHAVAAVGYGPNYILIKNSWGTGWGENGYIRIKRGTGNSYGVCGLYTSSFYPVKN
In short: (§2)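 Papain purified from mercuripapain on Hg-Sepharose, then activated with L-cysteine for 15 min at room temperature in 50 mM K2HPO4, 1 mM EDTA, pH 6.3. Assays used 50 μM Cbz-Gly-ONp in buffer with 20% CH3CN, followed at 340 nm and corrected for spontaneous hydrolysis. Analysis was by Kitz–Wilson, with kobsd taken from slopes of semilog activity-versus-time plots.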

Cathepsin B (Bos taurus) [3] = target: Cathepsin B (Bos taurus) (UniProt P07688); experiment: Specificity constant is determined from the ratio of the inactivation rate constants (Kcat/Km)of the cathepsin B.
Papain (Carica papaya) [4] = target: T1, Papain (Carica papaya); experiment: Specificity constant is determined from the ratio of the inactivation rate constants (Kcat/Km)of the papaine.
Papain (Carica papaya) [5] = target: T1, Papain (Carica papaya); experiment: Specificity constant is determined from the ratio of the inactivation rate constants (Kcat/Km)of the papain.
Papain (Carica papaya) [6] = target: T1, Papain (Carica papaya); experiment: Specificity constant is determined from the ratio of the inactivation rate constants (Kcat/Km)of the papain
Cathepsin B (Bos taurus) [7] = target: Cathepsin B (Bos taurus) (UniProt P07688); experiment: The apparent second-order rate constant for inactivation of bovine cathepsin B enzyme. Apparent rate constant was determined from repeats of Kobs vs [I] using at least 5 values of [I], where I=0.2 mM
In short: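 Bovine spleen cathepsin B, activated with 10 mM dithiothreitol, in 25 mM sodium acetate pH 5.3 with 1 mM EDTA and 20% CH3CN (v/v). Substrate 80 μM Cbz-Lys-ONp; hydrolysis followed at 326 nm (Δε 9060 M⁻¹ cm⁻¹). Enzyme concentration set by E-64 titration. Kitz–Wilson analysis: k_obsd from slopes of semilog plots of activity vs time.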

Cathepsin B (Bos taurus) [8] = target: Cathepsin B (Bos taurus) (UniProt P07688); experiment: The apparent second-order rate constant for inactivation of bovine cathepsin B enzyme. Apparent rate constant was determined from repeats of Kobs vs [I] using at least 5 values of [I], where I=0.95 mM; in short: as §1
Papain (Carica papaya) [9] = target: T1, Papain (Carica papaya); experiment: The apparent second-order rate constant for inactivation of papain enzyme. Apparent rate constant was determined from repeats of Kobs vs [I] using at least 5 values of [I] where I=0.95 mM; in short: as §2

| SMILES | k2/Ki (Cathepsin B (Bos taurus) [1]) [M⁻¹ s⁻¹] | k2/Ki (Papain (Carica papaya) [2]) [M⁻¹ s⁻¹] | k cat/Km (Cathepsin B (Bos taurus) [3]) [M⁻¹ s⁻¹] | also measured |
| --- | --- | --- | --- | --- |
| CC(=O)N[C@@H](Cc1ccccc1)C(=O)NNC(=O)OCCBr | 90 | 1250 | – | – |
| CC(=O)N[C@@H](Cc1ccccc1)C(=O)NNC(=O)Oc1ccccc1 | 7730 | 67600 | 7730 | k cat/Km (Papain (Carica papaya) [4]): 67600 M⁻¹ s⁻¹ |
| NCCCC[C@H](NC(=O)OCc1ccccc1)C(=O)Oc1ccc([N+](=O)[O-])cc1 | – | – | 776000 | k cat/Km (Papain (Carica papaya) [5]): 853000 M⁻¹ s⁻¹ |
| CC(=O)N[C@@H](Cc1ccccc1)C(=O)NNC(=O)OCCCl | 54 | 1150 | – | – |
| CC(=O)N[C@@H](Cc1ccccc1)C(=O)NNC(=O)OCC(C)C | – | 55 | – | – |
| CC(=O)N[C@@H](Cc1ccccc1)C(=O)NNC(N)=O | 0 | 4 | – | – |
| C[C@H](NC(=O)OCc1ccccc1)C(=O)Oc1ccc([N+](=O)[O-])cc1 | – | – | 450000 | k cat/Km (Papain (Carica papaya) [6]): 800000 M⁻¹ s⁻¹ |
| CCOC(=O)NNC(=O)[C@H](Cc1ccccc1)NC(C)=O | – | 47 | – | – |
| CCOC(=O)N(C)NC(=O)[C@H](Cc1ccccc1)NC(C)=O | – | 0.05 | – | – |
| CC(=O)N[C@@H](Cc1ccccc1)C(=O)NNC(=O)Nc1ccc([N+](=O)[O-])cc1 | 0 | 1 | – | – |
| CC(=O)N[C@@H](Cc1ccccc1)C(=O)N/N=C(/N)S | – | 0.03 | – | – |
| COC(=O)NNC(=O)[C@H](Cc1ccccc1)NC(C)=O | – | 19 | – | – |
| CC(=O)N[C@@H](Cc1ccccc1)C(=O)NNC(=O)OCC(Cl)(Cl)Cl | 730 | 11800 | 730 | k cat/Km (Papain (Carica papaya) [4]): 11800 M⁻¹ s⁻¹ |
| CC(=O)N[C@@H](Cc1ccccc1)C(=O)NN(C)C(=O)Oc1ccccc1 | – | 110 | 18 | k cat/Km (Papain (Carica papaya) [4]): 110 M⁻¹ s⁻¹; k obs / 1 (Cathepsin B (Bos taurus) [7]): 18 |
| CC(=O)N[C@@H](Cc1ccccc1)C(=O)NNC(=O)OCc1ccccc1 | 310 | 30500 | – | – |
| CC(=O)N[C@@H](Cc1ccccc1)C(=O)NNC(=O)Oc1ccc([N+](=O)[O-])cc1 | – | > 70000 | – | – |
| CC(=O)N[C@@H](Cc1ccccc1)C(=O)NN(C)C(=O)OCC(Cl)(Cl)Cl | – | 12 | – | kobs/[I] (Cathepsin B (Bos taurus) [8]): 0.34 M⁻¹ s⁻¹ |
| O=C(N[C@@H](Cc1ccccc1)C(=O)Oc1ccc([N+](=O)[O-])cc1)OCc1ccccc1 | – | – | 80000 | k cat/Km (Papain (Carica papaya) [6]): 120000 M⁻¹ s⁻¹ |
| COC(=O)N(C)NC(=O)[C@H](Cc1ccccc1)NC(C)=O | – | 0.05 | – | – |
| CC(=O)N[C@@H](Cc1ccccc1)C(=O)NN(Cc1ccccc1)C(=O)Oc1ccccc1 | – | – | – | kobs/[I] (Papain (Carica papaya) [9]): 0.3 M⁻¹ s⁻¹; kobs/[I] (Cathepsin B (Bos taurus) [8]): < 0.2 M⁻¹ s⁻¹ |
